The test system of assay [1] is Rattus norvegicus. Description: Hypotensive activity in Wistar rat assessed as reduction in methoxamine-induced pressure response at 5 mg/kg. Type of assay: functional, organism-based. More on the design: dose 5 mg/kg. The essentials: (§1)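 In anaesthetized rats, pressor responses were evoked by i.v. epinephrine, norepinephrine or methoxamine. Blood pressure was recorded through a heparin-saline-filled cannula in the carotid artery.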

The subject of assay [2] is Rattus norvegicus. Description: Hypotensive activity in Wistar rat assessed as reduction in norepinephrine-induced blood pressure response at 5 mg/kg. Type of assay: functional, organism-based. Details: dose 5 mg/kg. The essentials:
as §1

The subject of assay [3] is Rattus norvegicus. Description: Antiarrhythmic activity against adrenaline-induced arrhythmia in rat assessed as reduction in cardiac block at 5 mg/kg, iv administered 15 mins before adrenaline challenge. Particulars: Heart. The format is functional, organism-based. Details: dose 5 mg/kg. The essentials:
(§2)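 Rats anaesthetized with thiopental 60 mg/kg ip were dosed i.v. 15 min before an i.v. adrenaline challenge. Cardiac rhythm disturbances (bradycardia, extrasystoles, bigeminy, blocks) were recorded for 15 min after adrenaline and compared with controls.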

Assay [4] deals with Rattus norvegicus. Description: Hypotensive activity in Wistar rat assessed as reduction in epinephrine-induced blood pressure response at 5 mg/kg. Details: dose 5 mg/kg. Type of assay: functional, organism-based. The essentials:
as §1

Assay [5] has as its system Rattus norvegicus. Description: Antiarrhythmic activity against adrenaline-induced arrhythmia in iv dosed rat assessed as reduction in mortality rate administered 15 mins before adrenaline challenge. Particulars: Heart. The format is functional, organism-based. The essentials:
(§3)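 Rats anaesthetized with thiopental 60 mg/kg ip received the compound i.v. 15 min before an i.v. adrenaline challenge. Rhythm disturbances were recorded for 15 min after adrenaline. Activity was defined as absence of premature beats and inhibition of disturbances versus controls. ED50 values, with confidence limits, were derived by Litchfield–Wilcoxon from three groups of six animals.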

Assay [6] deals with Rattus norvegicus. Description: Antiarrhythmic activity against adrenaline-induced arrhythmia in rat assessed as reduction in ventricular extrasystole at 5 mg/kg, iv administered 15 mins before adrenaline challenge. Type of assay: functional, organism-based. More on the design: dose 5 mg/kg. To be noted: Heart. The essentials: as §2
The subject of assay [7] is Rattus norvegicus. Kind of assay: Antiarrhythmic activity against adrenaline-induced arrhythmia in rat assessed as reduction in supraventricular extrasystole at 5 mg/kg, iv administered 15 mins before adrenaline challenge. Type of assay: functional, organism-based. More on the design: dose 5 mg/kg. To be noted: Heart. The essentials: as §2
The test system of assay [8] is Rattus norvegicus. Description: Antiarrhythmic activity against adrenaline-induced arrhythmia in rat assessed as reduction in bigeminy at 5 mg/kg, iv administered 15 mins before adrenaline challenge. Details: dose 5 mg/kg. Particulars: Heart. The format is functional, organism-based. The essentials: as §2
In assay [9] the test system is Rattus norvegicus. Kind of assay: Antiarrhythmic activity against adrenaline-induced arrhythmia in iv dosed rat assessed as inhibition of cardiac rhythm disturbance administered 15 mins before adrenaline challenge. To be noted: Heart. Type of assay: functional. The essentials: as §3
Assay [10] has as its target T1, Adrenergic receptor alpha-2 (Rattus norvegicus, UniProt P22086+P19328+P22909).
T1 sequence (P22086 whole entry): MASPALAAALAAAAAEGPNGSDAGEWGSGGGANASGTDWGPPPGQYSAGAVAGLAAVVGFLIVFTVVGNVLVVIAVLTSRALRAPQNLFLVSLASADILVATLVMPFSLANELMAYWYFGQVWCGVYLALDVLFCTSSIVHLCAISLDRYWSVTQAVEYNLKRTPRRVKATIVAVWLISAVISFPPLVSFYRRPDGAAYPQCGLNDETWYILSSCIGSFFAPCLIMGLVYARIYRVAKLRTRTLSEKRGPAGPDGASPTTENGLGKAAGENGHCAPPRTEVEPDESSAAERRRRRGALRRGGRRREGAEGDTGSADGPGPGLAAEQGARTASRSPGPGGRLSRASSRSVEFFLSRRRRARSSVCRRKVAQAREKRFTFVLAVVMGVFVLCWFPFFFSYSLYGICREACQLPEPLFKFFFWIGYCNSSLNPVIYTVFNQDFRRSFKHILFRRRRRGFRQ
T1 sequence (P19328 whole entry): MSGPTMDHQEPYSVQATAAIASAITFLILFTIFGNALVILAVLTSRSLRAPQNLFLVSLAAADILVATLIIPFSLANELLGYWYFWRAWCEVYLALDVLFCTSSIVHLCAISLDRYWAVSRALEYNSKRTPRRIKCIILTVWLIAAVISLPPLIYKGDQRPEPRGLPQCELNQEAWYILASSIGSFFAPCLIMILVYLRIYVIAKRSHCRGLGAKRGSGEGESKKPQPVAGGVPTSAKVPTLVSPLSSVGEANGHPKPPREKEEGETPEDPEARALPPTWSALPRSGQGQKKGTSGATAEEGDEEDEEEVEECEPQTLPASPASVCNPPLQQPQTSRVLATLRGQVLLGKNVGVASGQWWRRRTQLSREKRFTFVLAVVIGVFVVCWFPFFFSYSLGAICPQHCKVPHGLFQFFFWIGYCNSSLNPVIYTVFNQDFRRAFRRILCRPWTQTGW
T1 sequence (P22909 whole entry): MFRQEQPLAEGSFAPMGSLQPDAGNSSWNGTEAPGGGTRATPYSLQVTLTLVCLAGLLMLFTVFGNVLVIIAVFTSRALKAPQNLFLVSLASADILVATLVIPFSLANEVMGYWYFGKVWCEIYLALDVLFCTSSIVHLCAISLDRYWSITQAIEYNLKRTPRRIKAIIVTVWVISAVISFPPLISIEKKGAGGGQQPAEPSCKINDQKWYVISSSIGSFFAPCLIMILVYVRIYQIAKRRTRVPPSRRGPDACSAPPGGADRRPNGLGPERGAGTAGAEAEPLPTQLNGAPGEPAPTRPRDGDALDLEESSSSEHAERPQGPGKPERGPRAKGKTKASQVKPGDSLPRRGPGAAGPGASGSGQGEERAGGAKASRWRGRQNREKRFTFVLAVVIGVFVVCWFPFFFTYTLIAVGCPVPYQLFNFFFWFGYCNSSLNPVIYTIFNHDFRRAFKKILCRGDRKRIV
Kind of assay: Displacement of [3H]clonidine from alpha2 adrenergic receptor in rat cerebral cortex by liquid scintillation counting. Type of assay: tissue-based. The essentials: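 Rat cerebral cortex membranes were prepared in ice-cold 50 mM Tris–HCl pH 7.6 (20 000 × g, 20 min, 0–4 °C, washed twice). They were incubated with [3H]clonidine 2 nM and seven to eight compound concentrations (10^-11–10^-4 M), with excess unlabelled clonidine defining nonspecific binding. Samples were glass-fiber filtered and counted by liquid scintillation, in duplicate. Ki was calculated by Cheng–Prusoff.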
Background: Displacement assays read how much labelled ligand stays bound in the presence of the test substance.

The subject of assay [11] is Rattus norvegicus. Kind of assay: Antiarrhythmic activity against adrenaline-induced arrhythmia in rat assessed as reduction in reflex bradycardia at 5 mg/kg, iv administered 15 mins before adrenaline challenge. The format is functional, organism-based. Details: dose 5 mg/kg. Particulars: Heart. The essentials: as §2
The species entered for assay [12] is Rattus norvegicus. Kind of assay: Hypotensive activity in Wistar rat assessed as reduction in epinephrine-induced systolic blood pressure response. Type of assay: functional, organism-based. Particulars: Artery. The essentials: as §1
Assay [13] is filed under the species Rattus norvegicus. Description: Hypotensive activity in Wistar rat assessed as reduction in norepinephrine-induced systolic blood pressure response. The format is functional, organism-based. Particulars: Artery. The essentials: as §1
The species named for assay [14] is Rattus norvegicus. Kind of assay: Hypotensive activity in Wistar rat assessed as reduction in methoxamine-induced systolic blood pressure response. Type of assay: functional, organism-based. Particulars: Artery. The essentials:
as §1

In assay [15] the test system is Rattus norvegicus. Kind of assay: Antiarrhythmic activity against adrenaline-induced arrhythmia in iv dosed rat assessed as reduction in supraventricular extrasystole administered 15 mins before adrenaline challenge. The format is functional, organism-based. To be noted: Heart. The essentials: as §3
Assay [16] has as its system Rattus norvegicus. Kind of assay: Antiarrhythmic activity against adrenaline-induced arrhythmia in iv dosed rat assessed as reduction in ventricular extrasystole administered 15 mins before adrenaline challenge. The format is functional, organism-based. Particulars: Heart. The essentials:
as §3

The subject of assay [17] is Rattus norvegicus. Kind of assay: Antiarrhythmic activity against adrenaline-induced arrhythmia in iv dosed rat assessed as reduction in bigeminy administered 15 mins before adrenaline challenge. The format is functional, organism-based. To be noted: Heart. The essentials:
as §3

In assay [18] the test system is Rattus norvegicus. Kind of assay: Hypotensive activity in normotensive Wistar rat assessed as diastolic blood pressure at 5 mg/kg, iv after 20 mins (Rvb=125.5 +/- 0.6 mmHg). Type of assay: functional, Artery.
Assay [19] concerns Rattus norvegicus. Kind of assay: Hypotensive activity in normotensive Wistar rat assessed as systolic blood pressure at 5 mg/kg, iv after 20 mins (Rvb=140.5 +/- 1.1 mmHg). Type of assay: functional, Artery.
The subject of assay [20] is Rattus norvegicus. Description: Hypotensive activity in normotensive Wistar rat assessed as diastolic blood pressure at 5 mg/kg, iv after 20 mins (Rvb=126 +/- 4.6 mmHg). The format is functional, Artery.

The source made the active and inactive calls.

Usually ED50 stands for the dose that gives a 50% effect, or the effect in half of the subjects. As a reminder, the pKi is −log10 of the Ki, conventionally taken in molar units. A lower pKi goes with a high Ki. For the molecule `CCOc1ccccc1N1CCN(CC(O)CN2CCC(c3ccccc3)(c3ccccc3)C2=O)CC1.Cl.Cl` (stereo unspecified), the result in the assay on Rattus norvegicus [1], with Rattus norvegicus [2], with Rattus norvegicus [3], with Rattus norvegicus [4], in the assay with Rattus norvegicus [5] and in the assay with Rattus norvegicus [6] was Active. The result with Rattus norvegicus [7], in the assay on Rattus norvegicus [8] and in the assay on Rattus norvegicus [11] was Active. The ED50 in the assay on Rattus norvegicus [9] turned out to be 1.1 mg/kg. In assay [10], this molecule had a pKi of 6.38.
With `COc1ccc(N2CCN(CC(O)CN3CCC(c4ccccc4)(c4ccccc4)C3=O)CC2)cc1.Cl.Cl` (stereo unspecified), the outcome in the assay listed under Rattus norvegicus [12], in the assay listed under Rattus norvegicus [13] and in the assay listed under Rattus norvegicus [14] was inactive. The negative logarithm of the Ki (pKi) in [10] is 6.
As to `COc1ccccc1N1CCN(CC(O)CN2CCC(c3ccccc3)(c3ccccc3)C2=O)CC1.Cl.Cl` (stereo unspecified), the outcome in the assay with Rattus norvegicus [1], with Rattus norvegicus [2], in the assay on Rattus norvegicus [4], with Rattus norvegicus [5], in the assay on Rattus norvegicus [15] and with Rattus norvegicus [16] was Active. The outcome with Rattus norvegicus [17] was Active. In addition, the ED50 with Rattus norvegicus [9] was found to be 2.05 mg/kg. Moreover, the negative-log Ki (pKi) in assay [10] came out at 6.68.
As to `Cl.Cl.O=C1N(CC(O)CN2CCN(c3ccccc3)CC2)CCC1(c1ccccc1)c1ccccc1` (stereo unspecified), the outcome with Rattus norvegicus [1], with Rattus norvegicus [2], in the assay with Rattus norvegicus [4], with Rattus norvegicus [5], with Rattus norvegicus [15] and with Rattus norvegicus [16] was Active. In the assay with Rattus norvegicus [17], the result was Active. Moreover, the ED50 in the assay with Rattus norvegicus [9] was 1.9 mg/kg. Further, in assay [10], the pKi is listed as 6.64. The Activity was determined as 116.5 mmHg in the assay on Rattus norvegicus [18] and 135.5 mmHg in the assay with Rattus norvegicus [19].
Consider `Cl.Cl.O=C1N(CC(O)CN2CCN(c3ccccc3C(F)(F)F)CC2)CCC1(c1ccccc1)c1ccccc1` (stereo unspecified), for which the outcome in the assay listed under Rattus norvegicus [12], in the assay listed under Rattus norvegicus [13] and in the assay listed under Rattus norvegicus [14] was inactive. The outcome with Rattus norvegicus [5], in the assay with Rattus norvegicus [15], in the assay on Rattus norvegicus [16] and with Rattus norvegicus [17] was Active. In addition, the ED50 with Rattus norvegicus [9] was 3.9 mg/kg. Besides, in assay [10], the pKi is on record as 5.29.
Regarding `Cc1ccccc1N1CCN(CC(O)CN2CCC(c3ccccc3)(c3ccccc3)C2=O)CC1.Cl.Cl` (stereo unspecified), the result with Rattus norvegicus [1], with Rattus norvegicus [2], in the assay with Rattus norvegicus [3], with Rattus norvegicus [4], in the assay with Rattus norvegicus [5] and with Rattus norvegicus [6] was Active. In addition, the outcome with Rattus norvegicus [7], in the assay on Rattus norvegicus [8] and with Rattus norvegicus [11] was Active. For the same molecule, in the assay on Rattus norvegicus [9], the ED50 was 1.4 mg/kg. In [10], the pKi is 6.51. Moreover, in the assay with Rattus norvegicus [20], the Activity was found to be 119.7 mmHg.

(Values after ChEMBL document CHEMBL1154048, “Design, synthesis and pharmacological evaluation of new 1-[3-(4-arylpiperazin-1-yl)-2-hydroxy-propyl]-3,3-diphenylpyrrolidin-2-one derivatives with antiarrhythmic, antihypertensive, and alpha-adrenolytic activity” (Eur J Med Chem, 2009).)
